According to ChEMBL document CHEMBL1155442, “Click chemistry approach to new N-substituted aminocyclitols as potential pharmacological chaperones for Gaucher disease” (J Med Chem, 2010):
Activity calls are given as the source filed them. The calls are words filed in the database; no cut-off is given here.

Key:
[1] = target: T1, Lysosomal acid glucosylceramidase (Homo sapiens) (UniProt P04062); experiment: Binding affinity to recombinant beta-glucocerebrosidase assessed as enzymatic activity at 150 uM after 20 mins by thermal stabilization assay relative to control
T1 sequence (whole entry): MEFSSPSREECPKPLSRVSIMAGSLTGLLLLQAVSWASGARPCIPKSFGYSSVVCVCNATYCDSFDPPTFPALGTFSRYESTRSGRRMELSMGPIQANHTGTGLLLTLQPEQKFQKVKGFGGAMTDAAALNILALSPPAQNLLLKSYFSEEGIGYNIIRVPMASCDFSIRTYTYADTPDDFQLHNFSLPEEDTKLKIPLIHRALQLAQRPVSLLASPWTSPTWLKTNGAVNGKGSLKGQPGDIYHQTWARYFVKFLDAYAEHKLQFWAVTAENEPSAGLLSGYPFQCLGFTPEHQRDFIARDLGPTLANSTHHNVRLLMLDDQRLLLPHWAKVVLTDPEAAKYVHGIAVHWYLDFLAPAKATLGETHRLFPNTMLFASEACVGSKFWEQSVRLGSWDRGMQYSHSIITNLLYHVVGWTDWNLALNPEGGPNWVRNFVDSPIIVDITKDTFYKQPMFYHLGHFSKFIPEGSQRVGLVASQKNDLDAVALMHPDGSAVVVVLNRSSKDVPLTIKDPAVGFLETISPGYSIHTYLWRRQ

[2] = target: T1, Lysosomal acid glucosylceramidase (Homo sapiens); experiment: Binding affinity to recombinant beta-glucocerebrosidase assessed as enzymatic activity at 100 uM after 60 mins by thermal stabilization assay relative to control
[3] = Cytotoxicity against human fibroblast at 300 uM after 24 hrs by MTT assay; assay type: cell-based
Oryza sativa [4] = experiment: Inhibition of rice alpha-glucosidase at 0.1 mM
[5] = target: T1, Lysosomal acid glucosylceramidase (Homo sapiens); experiment: Binding affinity to recombinant beta-glucocerebrosidase assessed as enzymatic activity at 10 uM after 60 mins by thermal stabilization assay relative to control
Procedure, shortened: (§1)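 Recombinant GCase (imiglucerase, 2 mg/mL aliquots) held at pH 7.4 and 48 °C with 0 (control) or 10–150 μM compound. At 20, 40 or 60 min, acetate-phosphate buffer (pH 5.0) and 4 mM 4-methylumbelliferyl β-D-glucoside in McIlvaine pH 5.2 added. Incubated 10 min at 37 °C with 0.1% Triton X-100 and 0.2% taurodeoxycholic acid. Stopped with glycine pH 10.6; 4-MU fluorescence read. Activity expressed relative to enzyme at 37 °C.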

[6] = Selectivity index, ratio of CC50 for human fibroblast to Ki for beta-glucocerebrosidase
[7] = target: T1, Lysosomal acid glucosylceramidase (Homo sapiens); experiment: Binding affinity to recombinant beta-glucocerebrosidase assessed as enzymatic activity at 25 uM after 60 mins by thermal stabilization assay relative to control; procedure, shortened: as §1
[8] = target: T2, Lysosomal acid glucosylceramidase (Homo sapiens, UniProt P04062); experiment: Inhibition of recombinant beta-glucocerebrosidase at pH 5.2 after 10 mins by fluorimetry
T2 sequence (P04062 whole entry): T1 sequence (whole entry)

[9] = target: T1, Lysosomal acid glucosylceramidase (Homo sapiens); experiment: Binding affinity to recombinant beta-glucocerebrosidase assessed as enzymatic activity at 10 uM after 40 mins by thermal stabilization assay relative to control; procedure, shortened: as §1
[10] = target: T1, Lysosomal acid glucosylceramidase (Homo sapiens); experiment: Binding affinity to recombinant beta-glucocerebrosidase assessed as enzymatic activity at 50 uM after 40 mins by thermal stabilization assay relative to control
[11] = target: T1, Lysosomal acid glucosylceramidase (Homo sapiens); experiment: Binding affinity to recombinant beta-glucocerebrosidase assessed as enzymatic activity at 150 uM after 60 mins by thermal stabilization assay relative to control
[12] = target: T3, Beta-galactosidase (Bos taurus) (UniProt Q58D55); experiment: Inhibition of bovine liver beta-galactosidase at 0.1 mM
T3 sequence (whole entry): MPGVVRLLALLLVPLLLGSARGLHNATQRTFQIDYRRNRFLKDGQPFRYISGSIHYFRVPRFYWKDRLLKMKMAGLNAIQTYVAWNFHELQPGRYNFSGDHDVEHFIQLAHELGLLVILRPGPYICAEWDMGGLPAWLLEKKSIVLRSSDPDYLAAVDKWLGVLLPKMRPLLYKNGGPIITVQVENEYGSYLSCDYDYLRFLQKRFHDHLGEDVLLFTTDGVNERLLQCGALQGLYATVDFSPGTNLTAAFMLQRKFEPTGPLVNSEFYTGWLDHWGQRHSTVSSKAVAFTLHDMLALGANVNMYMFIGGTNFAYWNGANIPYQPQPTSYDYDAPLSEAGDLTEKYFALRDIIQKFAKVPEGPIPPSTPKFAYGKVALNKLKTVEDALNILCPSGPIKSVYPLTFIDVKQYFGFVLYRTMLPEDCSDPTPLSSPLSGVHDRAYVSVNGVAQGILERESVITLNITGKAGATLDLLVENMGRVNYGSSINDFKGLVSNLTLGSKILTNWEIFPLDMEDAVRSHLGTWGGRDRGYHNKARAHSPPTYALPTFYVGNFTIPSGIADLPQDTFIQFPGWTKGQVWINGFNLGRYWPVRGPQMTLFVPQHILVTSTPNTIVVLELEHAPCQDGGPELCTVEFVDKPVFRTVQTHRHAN

[13] = target: T1, Lysosomal acid glucosylceramidase (Homo sapiens); experiment: Binding affinity to recombinant beta-glucocerebrosidase assessed as enzymatic activity at 10 uM after 20 mins by thermal stabilization assay relative to control; procedure, shortened: as §1
[14] = target: T1, Lysosomal acid glucosylceramidase (Homo sapiens); experiment: Binding affinity to recombinant beta-glucocerebrosidase assessed as enzymatic activity at 100 uM after 40 mins by thermal stabilization assay relative to control
[15] = Dissociation constant, pKa of the compound; assay type: physicochemical
[16] = target: T2, Lysosomal acid glucosylceramidase; experiment: Inhibition of recombinant beta-glucocerebrosidase at pH 7.4 after 10 mins by fluorimetry
[17] = target: T2, Lysosomal acid glucosylceramidase; experiment: Competitive inhibition of beta-glucocerebrosidase at pH 5.2 by Lineweaver-Burke plot analysis
[18] = target: T2, Lysosomal acid glucosylceramidase; experiment: Inhibition of recombinant beta-glucocerebrosidase after 10 mins by fluorimetry
Procedure, shortened: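 Imiglucerase (0.1 mg/mL stock) in McIlvaine buffer, pH 5.2 or 7.4, with 0.2% sodium taurocholate and 0.1% Triton X-100. Preincubated 30 min at 37 °C with or without inhibitor. Then 4 mM 4-methylumbelliferyl-β-D-glucopyranoside added for 10 min at 37 °C. Stopped with glycine/NaOH pH 10.6; 4-MU read at ex 355/em 460 nm. IC50 from % activity vs log[I], at least five concentrations.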

Oryza sativa [19] = experiment: Inhibition of rice alpha-galactosidase at 0.1 mM
[20] = target: T1, Lysosomal acid glucosylceramidase (Homo sapiens); experiment: Binding affinity to recombinant beta-glucocerebrosidase assessed as enzymatic activity at 50 uM after 20 mins by thermal stabilization assay relative to control
Prunus dulcis = experiment: Inhibition of sweet almond beta-glucosidase at 0.1 mM
Saccharomyces cerevisiae = experiment: Inhibition of yeast alpha-glucosidase at 0.1 mM
[21] = target: T1, Lysosomal acid glucosylceramidase (Homo sapiens); experiment: Inhibition of beta-glucocerebrosidase in human fibroblast at 10 uM after 24 hrs by fluorescence assay
Procedure, shortened: (§2)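 Wild-type human fibroblasts exposed to compound for 24 h (10, 20 or 50 μM, as listed) with 5 mM substrate. Cellular GCase activity then measured.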

[22] = target: T1, Lysosomal acid glucosylceramidase (Homo sapiens); experiment: Binding affinity to recombinant beta-glucocerebrosidase assessed as enzymatic activity at 25 uM after 20 mins by thermal stabilization assay relative to control; procedure, shortened: as §1
[23] = target: T1, Lysosomal acid glucosylceramidase (Homo sapiens); experiment: Inhibition of beta-glucocerebrosidase in human fibroblast at 50 uM after 24 hrs by fluorescence assay; procedure, shortened: as §2
[24] = target: T1, Lysosomal acid glucosylceramidase (Homo sapiens); experiment: Binding affinity to recombinant beta-glucocerebrosidase assessed as enzymatic activity at 100 uM after 20 mins by thermal stabilization assay relative to control
[25] = target: T1, Lysosomal acid glucosylceramidase (Homo sapiens); experiment: Binding affinity to recombinant beta-glucocerebrosidase assessed as enzymatic activity at 50 uM after 60 mins by thermal stabilization assay relative to control
[26] = target: T1, Lysosomal acid glucosylceramidase (Homo sapiens); details: 0.1 to 0.25 uM
[27] = target: T1, Lysosomal acid glucosylceramidase (Homo sapiens); experiment: Binding affinity to recombinant beta-glucocerebrosidase assessed as enzymatic activity at 150 uM after 40 mins by thermal stabilization assay relative to control
[28] = target: T1, Lysosomal acid glucosylceramidase (Homo sapiens); experiment: Binding affinity to recombinant beta-glucocerebrosidase assessed as enzymatic activity at 25 uM after 40 mins by thermal stabilization assay relative to control; procedure, shortened: as §1
[29] = target: T1, Lysosomal acid glucosylceramidase (Homo sapiens); experiment: Inhibition of beta-glucocerebrosidase in human fibroblast at 20 uM after 24 hrs by fluorescence assay; procedure, shortened: as §2
[30] = system: Glucosylceramide synthase (Homo sapiens); experiment: Inhibition of glucosylceramide synthase in human A549 cells at 250 uM after 35 mins by fluorescence-coupled HPLC analysis
[31] = Cytotoxicity against human fibroblast after 24 hrs by MTT assay; assay type: cell-based; details: human fibroblasts

fold change (FC) [1] | fold change (FC) [2] | inhibition (Oryza sativa [4]) | IC50 [8] [nM] | fold change (FC) [10] | fold change (FC) [11] | inhibition [12] | fold change (FC) [14] | pKa [15] | IC50 [16] [nM] | Ki [17] [nM] | IC50 [18] [nM] | inhibition (Oryza sativa [19]) | fold change (FC) [20] | inhibition (Prunus dulcis) | inhibition (Saccharomyces cerevisiae) | inhibition [23] | fold change (FC) [24] | fold change (FC) [25] | Compound | Activity [3] | also measured
3.24 | 20.9 | inactive | 100 | 8.33 | 25.9 | inactive | 8.88 | 7.1 | 90 | 90 | 93.3 | inactive | 2.7 | inactive | inactive | 90% | 2.91 | 17.2 | CCCCCCCCCCn1cc(CN[C@H]2[C@H](O)[C@@H](O)[C@H](O)[C@@H](O)[C@@H]2O)nn1 | Non-toxic | fold change (FC) [5]: 4.19; Selectivity Index [6]: >=3300; fold change (FC) [7]: 10.2; fold change (FC) [9]: 3.56; fold change (FC) [13]: 1.55; inhibition [21]: 58%; fold change (FC) [22]: 2.21; inhibition [26]: Active; fold change (FC) [27]: 10.5; fold change (FC) [28]: 5.95; inhibition [29]: 71%
2.5 | 11.6 | inactive | 25400 | 5.98 | 5.3 | inactive | 6.7 | 9.1 | 4900 | 20200 | 25700 | inactive | 2.43 | inactive | inactive | 50% | 2.55 | 9.63 | CCCCCCCCCCCn1cc(CCN[C@H]2[C@H](O)[C@@H](O)[C@H](O)[C@@H](O)[C@@H]2O)nn1 | Non-toxic | inhibition [30]: 30%; fold change (FC) [27]: 4.79
– | – | inactive | 257000 | – | – | inactive | – | 10.4 | 44600 | – | 257000 | inactive | – | inactive | inactive | < 5% | – | – | CCCCCCn1cc(CCCN[C@H]2[C@H](O)[C@@H](O)[C@H](O)[C@@H](O)[C@@H]2O)nn1 | Non-toxic | inhibition [30]: 30%

Compound | fold change (FC) [1] | fold change (FC) [2] | inhibition (Oryza sativa [4]) | IC50 [8] [nM] | fold change (FC) [10] | fold change (FC) [11] | inhibition [12] | fold change (FC) [14] | pKa [15] | IC50 [16] [nM] | Ki [17] [nM] | IC50 [18] [nM] | inhibition (Oryza sativa [19]) | fold change (FC) [20] | inhibition (Prunus dulcis) | inhibition (Saccharomyces cerevisiae) | inhibition [23] | fold change (FC) [24] | fold change (FC) [25] | Activity [3] | also measured
CCCCCCCCCCCCn1cc(CN[C@H]2[C@H](O)[C@@H](O)[C@H](O)[C@@H](O)[C@@H]2O)nn1 | 3.21 | 28.7 | inactive | 30 | 10.9 | 26.2 | inactive | 12.8 | 7.1 | 60 | 60 | 30.2 | inactive | 3.11 | inactive | inactive | Toxic | 3.41 | 24.9 | – | fold change (FC) [5]: 18.7; Selectivity Index [6]: 916; fold change (FC) [7]: 23.2; fold change (FC) [9]: 8.48; fold change (FC) [13]: 2.65; CC50 at 24 h [31]: 55000 nM; inhibition [21]: 87%; fold change (FC) [22]: 2.97; fold change (FC) [27]: 11.5; fold change (FC) [28]: 9.42; inhibition [29]: 90%
